Bioassay records from PubChem.
CDK5 p35 inh – inhibitors of human CDK5/p35 kinase, primary screen, biochemical, single concentration; Cyclin-dependent kinase 5 (Homo sapiens) + Cyclin-dependent kinase 5 activator 1 (Homo …; Recombinant CDK5/p35, ADP-Glo luminescence, 60 min; inhibition, % at 10 µM; actives 0.01% (n = 330,000); AID 488839, 2010;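 active = highest replicate inhibition of at least 50% and at least 75% of replicates reaching 50%; inconclusive = only one of the two criteria met; inactive = both criteria failed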
Target sequence (Q00535 whole entry, looked up): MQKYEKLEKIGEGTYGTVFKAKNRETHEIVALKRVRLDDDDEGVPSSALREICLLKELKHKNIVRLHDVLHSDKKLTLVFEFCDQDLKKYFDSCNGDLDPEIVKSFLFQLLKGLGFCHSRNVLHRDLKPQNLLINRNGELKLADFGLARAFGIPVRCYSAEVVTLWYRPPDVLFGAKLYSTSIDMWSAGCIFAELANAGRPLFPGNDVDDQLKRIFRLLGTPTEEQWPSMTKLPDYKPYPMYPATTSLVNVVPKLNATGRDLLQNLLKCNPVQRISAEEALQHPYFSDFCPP
Target sequence (Q15078 whole entry, looked up): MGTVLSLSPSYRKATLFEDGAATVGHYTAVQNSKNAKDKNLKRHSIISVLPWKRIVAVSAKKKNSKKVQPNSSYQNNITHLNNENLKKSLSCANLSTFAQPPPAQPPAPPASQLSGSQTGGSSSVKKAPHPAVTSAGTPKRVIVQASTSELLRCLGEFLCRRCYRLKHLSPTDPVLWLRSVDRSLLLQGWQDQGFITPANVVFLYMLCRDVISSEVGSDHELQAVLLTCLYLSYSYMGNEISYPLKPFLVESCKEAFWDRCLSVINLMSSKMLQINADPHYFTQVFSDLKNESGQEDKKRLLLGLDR
Cneo AK release – Cryptococcus neoformans cell lysis inducers, primary screen, AK release luminescence, single concentration; C. neoformans lysis, adenylate kinase release luminescence, 4 h; normalised: neutral wells 0, clomiphene wells 100; lysis activity, % at 15 µM; actives 0.2% (n = 360,000); AID 651654, 2012;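 active = mean lysis activity across replicates of at least 80%, whatever share of replicates individually reach that level; inactive = mean lysis activity below 80%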
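Test system: log-phase Cryptococcus neoformans yeast cells. Input: 5 × 10^6 yeast cells/mL. Medium: fresh YPD growth medium. Doses: single dose. Incubation: static 4 h at 37 °C with compound, 1 h detection. Measured by: luminescent adenylate kinase detection reagent. Read-out: signal increase indicating cell lysis. Benchmarks: Clomiphene.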
Env fusion inh – inhibitors of HIV-1 Env-driven cell-cell fusion, primary screen, HeLa-JRFL effector, CEM21 target cells, luciferase; inhibition, % at 12.3 µM; actives 1.1% (n = 360,000); AID 651610, 2012;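 active = mean replicate inhibition score of at least 50 and every replicate individually at or above 50; inconclusive = only one of the two criteria met; inactive = mean below 50 and not all replicates reaching 50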
dFosB act-1 – activators of delta FosB homodimer, primary screen, biochemical, fluorescence polarization, TAMRA-CDK5 oligo, single point; activation, % at 25 µM; actives 0.99% (n = 340,000); Protein FosB (Mus musculus), P13346; purified delta FosB; percent of positive-control signal above neutral wells; AID 493131, 2011;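 active = mean activation above about 17%, with every replicate also reaching it, limit read from the data, passing the limit was not always enough; inconclusive = only one of the two conditions met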
GSIS activator – GLuc luminescence reporter in INS-1E cells, primary screen for activators of glucose-dependent secretion of insulin; INS-1E GLuc reporter insulin secretion, 2-3 h; activation, % at 16.6 µM; actives 0.61% (n = 370,000);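 active = lowest replicate activation of at least 40%, so every replicate reaches that level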
PAX8 reporter – inhibitors of PAX8-driven TPO luciferase reporter, primary screen, RMG-I cells, single concentration; SteadyGlo, 24 h; inhibition, % at 12.6 µM; actives 1.2% (n = 360,000);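 active = mean replicate inhibition at least 60% with every replicate also reaching 60%; inconclusive = only one of the two criteria is met; inactive = mean below 60% and not all replicates reaching 60%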;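 also: luciferase light reporting Pax8 driven TPO promoter activity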
dFosB act-2 – activators of mouse delta FosB DNA binding, confirmation, biochemical, fluorescence polarization, TAMRA-CDK5 oligo, cherry-picked samples; purified delta FosB; normalised: neutral wells 0, positive control 100; 2,400 tested, under 10 active; activation, % at 24.9 µM; shares compounds with dFosB act-1;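 active = highest replicate activation at or above 34% and every replicate reaching that threshold; inconclusive = meets only one of the two criteria; inactive = meets neither criterion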;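 also: higher polarization means more probe DNA bound by delta FosB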
Each line names hits and unclear results; the compound was inactive in the other large screens (follow-up assays come after a bar, where shown). Most compounds without a hit are left out; they make up all but 2.9% or so of the library.

CC(C)C#Cc1ccc([C@H]2[C@H]3CN(C(=O)c4ccccn4)CC(=O)N3[C@H]2CO)cc1	none (no result: CDK5 p35 inh, Cneo AK release, Env fusion inh, dFosB act-1, PAX8 reporter)
C[C@@H]1CCCCO[C@H](CN(C)C(=O)NC2CCCCC2)[C@@H](C)CN([C@@H](C)CO)C(=O)c2cc(NC(=O)C3CCCCC3)ccc2O1	none (no result: CDK5 p35 inh, dFosB act-1)
C[C@H](CO)N1C[C@H](C)[C@@H](CN(C)C(=O)CC2CC2)Oc2cc(C#CCN(C)C)ccc2S1(=O)=O	none (no result: CDK5 p35 inh, dFosB act-1)
O=C(O)CCCc1ccc2ccc3cccc4ccc1c2c34	none
COc1ccc(Cl)cc1NC(=O)c1nnn(CC(=O)Nc2ccc(OC)c(OC)c2)c1N	dFosB act-1 94 | dFosB act-2 inactive
O=C(C[C@H]1CC[C@@H](NC(=O)Nc2cc(F)ccc2F)[C@H](CO)O1)NCCCN1CCOCC1	none (no result: CDK5 p35 inh, dFosB act-1)
Cc1nc2cc(C(=O)OCC(=O)NC34CC5CC(CC(C5)C3)C4)ccc2n1-c1ccccc1	dFosB act-1 65.4 (no result: Env fusion inh, PAX8 reporter) | dFosB act-2 inactive
COc1ccc(CCNC(=O)c2c(O)c3cc(OC)c(OC)cc3[nH]c2=O)cc1OC	none (no result: CDK5 p35 inh, dFosB act-1)
COc1ccc(/C=C/C(=O)NC(=S)Nc2ccc(S(N)(=O)=O)cc2)cc1OC	dFosB act-1 46.6, GSIS activator 44.1 | dFosB act-2 inactive
COc1ccc2nc(NC(=O)C3CCN(S(=O)(=O)c4cccs4)CC3)sc2c1	dFosB act-1 25 (no result: Env fusion inh, GSIS activator, PAX8 reporter) | dFosB act-2 inconclusive
O=C(C[C@H]1C[C@H]2c3cc(NC(=O)Nc4ccccc4)ccc3O[C@H]2[C@@H](CO)O1)NC1CCCC1	Env fusion inh inconclusive (no result: CDK5 p35 inh, dFosB act-1)
NS(=O)(=O)c1ccc(CCNC(=O)c2ccc(NC3=NC4CS(=O)(=O)CC4S3)cc2)cc1 (stereo not given)	dFosB act-1 18 (no result: Env fusion inh, GSIS activator, PAX8 reporter) | dFosB act-2 inactive
CO[C@H]1CN(C)C(=O)c2ccc(NC(=O)Nc3ccc(Cl)cc3)cc2OC[C@@H](C)N(C)C[C@@H]1C	none (no result: CDK5 p35 inh, dFosB act-1)
C=C(C)CSc1nc2c(c(=O)[nH]c(=O)n2C)n1Cc1ccccc1	none
CNC(=O)c1ccc(S(=O)(=O)c2ccc(Cl)cc2)c(NC(C)=O)c1	none
COc1ccc(Cl)cc1NC(=O)c1nnn(CC(=O)Nc2ccc3c(c2)OCO3)c1N	dFosB act-1 21 | dFosB act-2 inactive
Cc1c(C(=O)OCC(=O)N2CC(=O)Nc3ccccc32)oc2ccccc12	dFosB act-1 33 (no result: PAX8 reporter) | dFosB act-2 inactive
O=C(CCn1c(=S)[nH]c2ccccc2c1=O)Nc1cccc(Cl)c1	dFosB act-1 47 | dFosB act-2 inactive
C[C@@]12C(=O)Nc3cc(F)ccc3C(=O)N1[C@H]1c3cc(Br)ccc3OC[C@@H]1[C@@H]2c1ccccc1	none
CN(C[C@H](Cc1ccccc1)N(C[C@H](Cc1cccc2ccccc12)N(CCc1ccccc1)N=O)N=O)N=O	none
O=C(NNC(=O)c1c(O)c2ccccc2[nH]c1=O)c1ccccc1	dFosB act-1 83 | dFosB act-2 inactive
O=[N+]([O-])c1ccccc1/C=C/C=N/n1c(-c2cc(-c3ccccc3)n[nH]2)n[nH]c1=S	dFosB act-1 54 (no result: Cneo AK release, GSIS activator) | dFosB act-2 inactive
O=C(Cc1ccccn1)NCC[C@H]1CC[C@@H](NC(=O)Nc2ccc(C(F)(F)F)cc2)[C@@H](CO)O1	none (no result: CDK5 p35 inh, dFosB act-1)
C[C@@H]1CN([C@H](C)CO)C(=O)Cc2cc(NC(=O)Cn3cnnn3)ccc2O[C@@H]1CN(C)C(=O)Nc1ccc(C(F)(F)F)cc1	none (no result: CDK5 p35 inh, dFosB act-1, PAX8 reporter)
O=C(COC(=O)c1ccccc1F)Nc1ccc2c(c1)OCCO2	none
CC(=S)/C=C1\Sc2ccccc2N1C	none (no result: Env fusion inh, PAX8 reporter)
CC(C)(C)[S@@](=O)N1Cc2cc(C(=O)N3CCc4ccccc4C3)nc(-c3cccc(-c4ccncc4)c3)c2[C@H]1CCO	none (no result: CDK5 p35 inh, dFosB act-1)
CC(C)CC#Cc1ccc2c(c1)O[C@@H](CN(C)CC1CCOCC1)[C@@H](C)CN([C@H](C)CO)S2(=O)=O	none (no result: CDK5 p35 inh, dFosB act-1, PAX8 reporter)
C/C=C/c1ccc2c(c1)O[C@@H](CNC)[C@H](C)CN([C@@H](C)CO)S2(=O)=O	none (no result: CDK5 p35 inh, Cneo AK release, dFosB act-1)
COc1ccc(/C=C/C(=O)NC(=S)Nc2ccccc2)cc1OC	dFosB act-1 32.9 | dFosB act-2 inactive
O=C(COc1ccc2c(-c3ccccc3)cc(=O)oc2c1)Nc1ccc(CN2CCOCC2)cc1	dFosB act-1 27 | dFosB act-2 inactive
C[C@@H]1CN([C@H](C)CO)C(=O)c2ccccc2-c2ccccc2CO[C@H]1CN(C)C(=O)Nc1cccc(C(F)(F)F)c1	none (no result: CDK5 p35 inh, dFosB act-1)
O=C(Nc1cccnc1Cl)c1cc(-c2ccc(F)cc2)on1	dFosB act-1 84 | dFosB act-2 inactive
O=C(CCC(=O)c1ccc(Oc2ccccc2)cc1)Nc1cccc(Cl)c1	dFosB act-1 26 (no result: Env fusion inh) | dFosB act-2 inactive
COc1cc2[nH]c(=O)c(C(=O)NCCCN3CCCCC3)c(O)c2cc1OC	dFosB act-1 26 (no result: Env fusion inh, GSIS activator, PAX8 reporter) | dFosB act-2 inconclusive
COc1ccc(-c2nc(Cc3ccc(Cl)cc3)no2)cc1OC	dFosB act-1 50 (no result: Env fusion inh, GSIS activator, PAX8 reporter) | dFosB act-2 inactive
CCNc1nc(Oc2ccc(F)cc2)cc(C(F)(F)F)n1	none
Cc1cc(OCC(=O)Nc2cc(-c3nn4c(C)nnc4s3)ccc2C)ccc1Cl	dFosB act-1 37.7 | dFosB act-2 inactive
COc1ccc(CCn2c(=N)c(C(=O)NCCN3CCOCC3)cc3c(=O)n4cccc(C)c4nc32)cc1OC	dFosB act-1 21.8 | dFosB act-2 inactive
COC(=O)Nc1ccc(S(=O)(=O)NNC(=O)c2c(O)c3ccccc3[nH]c2=O)cc1	dFosB act-1 24 | dFosB act-2 inactive
NC(=S)NN=C1CCC(C2CCCCC2)CC1 (stereo not given)	none
CCCNC(=O)C[C@H]1CC[C@@H]2[C@H](COc3ccc(NC(=O)c4cc(C)on4)cc3C(=O)N2C)O1	none (no result: CDK5 p35 inh, dFosB act-1)
O=C(Nc1ccc(Oc2ncnc3cc(Cl)ccc23)nc1)Nc1cccc(C(F)(F)F)c1	dFosB act-1 40 (no result: GSIS activator) | dFosB act-2 inactive
C[C@@H]1CN([C@@H](C)CO)C(=O)c2cc(C#Cc3ccncc3)cnc2O[C@H]1CN(C)CC1CCOCC1	none (no result: CDK5 p35 inh, dFosB act-1, PAX8 reporter)
C[C@H]1CN([C@@H](C)CO)C(=O)Cc2cc(NC(=O)Cc3cn(C)c4ccccc34)ccc2O[C@@H]1CN(C)C(=O)NC1CCCCC1	none (no result: CDK5 p35 inh, Env fusion inh, dFosB act-1)
